Data taken from ChEMBL document CHEMBL1138940, “Design and synthesis of orally efficacious benzimidazoles as melanin-concentrating hormone receptor 1 antagonists” (Bioorg Med Chem Lett, 2006).

Tests used:
Rattus norvegicus = assay: AUC(0-6h) in rat at 10 mg/kg, po; conditions: in vivo
[1] = target: T1, Melanin-concentrating hormone receptor 1 (Homo sapiens, UniProt Q99705); assay: Binding affinity to human MCHR1 by radioligand binding assay
[2] = target: Melanin-concentrating hormone receptor 2 (Homo sapiens) (UniProt Q969V1); assay: Binding affinity to human MCHR2 assessed as inhibition of MCH-mediated calcium ion influx by FLIPR assay; assay type: functional
[3] = target: Melanin-concentrating hormone receptor 1 (Mus musculus) (UniProt Q8JZL2); assay: Inhibition of MCH-ADO binding to mouse brain at 30 mg/kg, po after 6 hrs; assay type: functional, organism-based; parameters: dose 30 mg/kg
In short: (§1)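 Mouse ex vivo receptor binding after a single 30 mg/kg oral dose: MCH-ADO binding was measured at 6 h and 24 h post-dose and expressed as percent inhibition relative to vehicle controls, mean ± SEM, n = 3.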

Mus musculus [4] = assay: Inhibition of cumulative food intake in DIO mouse at 30 mg/kg, po after 6 hrs; assay type: functional
In short: (§2)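 Diet-induced obese mice were fasted 24 h, then given 30 mg/kg orally 1 h before dark onset. Food was returned at dark onset, and cumulative intake was measured at 2, 6 and 24 h. Results are expressed as percent inhibition versus vehicle-treated controls.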

Mus musculus [5] = assay: Inhibition of cumulative food intake in DIO mouse at 30 mg/kg, po after 24 hrs; assay type: functional
In short: as §2

Mus musculus [6] = assay: Inhibition of cumulative food intake in DIO mouse at 30 mg/kg, po after 2 hrs; assay type: functional
In short: as §2

[7] = target: T1, Melanin-concentrating hormone receptor 1; assay: Binding affinity to human MCHR1 assessed as inhibition of MCH-mediated calcium ion influx by FLIPR assay; assay type: functional
In short: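 Functional antagonism at human MCH-R1: cells expressing hMCH-R1 were read by FLIPR for block of MCH-mediated Ca2+ influx, and the value was reported as Kb.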

[8] = target: Melanin-concentrating hormone receptor 1 (Mus musculus) (UniProt Q8JZL2); assay: Inhibition of MCH-ADO binding to mouse brain at 30 mg/kg, po after 24 hrs; assay type: functional, organism-based; parameters: dose 30 mg/kg
In short: as §1

Sequence of Melanin-concentrating hormone receptor 2 (Homo sapiens) (Q969V1 whole entry): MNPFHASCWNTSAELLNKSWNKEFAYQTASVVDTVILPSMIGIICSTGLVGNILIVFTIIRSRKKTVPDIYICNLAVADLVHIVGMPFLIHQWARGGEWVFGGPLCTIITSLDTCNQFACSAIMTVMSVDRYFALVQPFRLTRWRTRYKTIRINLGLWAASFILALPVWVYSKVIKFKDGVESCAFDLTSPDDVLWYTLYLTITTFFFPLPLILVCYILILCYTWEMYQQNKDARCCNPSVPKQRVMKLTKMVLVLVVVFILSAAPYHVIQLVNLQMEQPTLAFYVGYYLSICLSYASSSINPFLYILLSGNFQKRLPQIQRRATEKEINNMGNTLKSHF
Sequence of Melanin-concentrating hormone receptor 1 (Mus musculus) (Q8JZL2 whole entry): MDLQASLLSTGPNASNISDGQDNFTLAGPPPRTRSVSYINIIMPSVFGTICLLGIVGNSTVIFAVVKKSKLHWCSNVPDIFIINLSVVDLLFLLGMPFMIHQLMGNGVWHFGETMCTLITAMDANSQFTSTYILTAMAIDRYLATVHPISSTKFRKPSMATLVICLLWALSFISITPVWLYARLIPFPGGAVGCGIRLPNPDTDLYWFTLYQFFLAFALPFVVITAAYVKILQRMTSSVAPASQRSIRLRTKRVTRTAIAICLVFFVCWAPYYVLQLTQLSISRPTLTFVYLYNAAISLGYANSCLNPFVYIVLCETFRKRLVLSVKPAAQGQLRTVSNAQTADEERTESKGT
T1 sequence (Q99705 whole entry): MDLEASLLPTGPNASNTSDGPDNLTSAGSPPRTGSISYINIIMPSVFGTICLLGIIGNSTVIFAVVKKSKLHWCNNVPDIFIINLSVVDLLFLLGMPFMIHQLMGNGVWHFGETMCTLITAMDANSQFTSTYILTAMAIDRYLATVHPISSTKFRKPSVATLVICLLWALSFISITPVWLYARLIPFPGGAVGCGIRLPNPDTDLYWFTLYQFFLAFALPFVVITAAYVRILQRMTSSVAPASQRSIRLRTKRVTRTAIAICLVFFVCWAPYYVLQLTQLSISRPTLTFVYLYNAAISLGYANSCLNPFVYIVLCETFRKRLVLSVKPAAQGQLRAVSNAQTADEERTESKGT

SMILES	Ki [1] [nM]	Activity [2] [µM]	also measured
N#Cc1ccc(F)c(-c2ccc(C(=C3CCN(CC4CC4)CC3)c3nc4cc(C(F)(F)F)c(F)cc4[nH]3)cc2)c1	3.9	–	AUC (Rattus norvegicus): 3000 ng·h/mL
NC(=O)c1cccc(-c2ccc(C(=C3CCN(CC4CC4)CC3)c3nc4cc(C(F)(F)F)c(F)cc4[nH]3)cc2)c1	77	–	–
CS(=O)(=O)N1CCC(=C(c2ccc(-c3cccc(C#N)c3)cc2)c2nc3cc(F)c(C(F)(F)F)cc3[nH]2)CC1	71.4	> 3	–
N#Cc1cccc(-c2ccc(C(=C3CCN(CC4CC4)CC3)c3nc4cc(Cl)c(Cl)cc4[nH]3)cc2)c1	15	> 3	inhibition [3]: 68%; inhibition in vivo at 30 mg/kg (Mus musculus [4]): 41.8%; inhibition in vivo at 30 mg/kg (Mus musculus [5]): 26.8%; inhibition in vivo at 30 mg/kg (Mus musculus [6]): 37.4%; AUC (Rattus norvegicus): 6640 ng·h/mL; Kb [7]: 70 nM; inhibition [8]: 54%
CS(=O)(=O)c1cccc(-c2ccc(C(=C3CCN(CC4CC4)CC3)c3nc4cc(F)c(C(F)(F)F)cc4[nH]3)cc2)c1	–	> 3	–
N#Cc1cccc(-c2ccc(C(=C3CCN(CC4CC4)CC3)c3nc4cc(Cl)cc(Cl)c4[nH]3)cc2)c1	87	> 3	–
N#Cc1cccc(-c2ccc(C3(c4nc5cc(F)c(C(F)(F)F)cc5[nH]4)CC34CCN(CC(=O)O)CC4)cc2)c1 (configuration not stated)	41	> 3	–
N#Cc1cnc(O)c(-c2ccc(C(=C3CCN(CC4CC4)CC3)c3nc4cc(F)c(C(F)(F)F)cc4[nH]3)cc2)c1	–	> 3	–
N#Cc1cccc(-c2ccc(C(=C3CCN(Cc4nccs4)CC3)c3nc4cc(C(F)(F)F)c(F)cc4[nH]3)cc2)c1	45	> 3	–
CN(C)C(=O)N1CCC2(CC1)CC2(c1ccc(-c2cccc(C#N)c2)cc1)c1nc2cc(F)c(C(F)(F)F)cc2[nH]1 (configuration not stated)	32	> 3	–
N#Cc1ccc(F)c(-c2ccc(C(=C3CCN(CC4CC4)CC3)c3nc4cc(F)c(C(F)(F)F)cc4[nH]3)cc2)c1	–	> 3	inhibition [3]: 92%; inhibition [8]: 80%
N#Cc1cccc(-c2ccc(C3(c4nc5cc(C(F)(F)F)c(F)cc5[nH]4)CC34CCN(C(=O)N3CCCC3)CC4)cc2)c1 (configuration not stated)	–	> 3	–
N#Cc1cccc(-c2ccc(C(=C3CCN(CCO)CC3)c3nc4cc(F)c(C(F)(F)F)cc4[nH]3)cc2)c1	–	> 3	–
CC(=O)N1CCC(=C(c2ccc(-c3cccc(C#N)c3)cc2)c2nc3cc(F)c(C(F)(F)F)cc3[nH]2)CC1	31	> 3	inhibition [3]: 48%; AUC (Rattus norvegicus): 5250 ng·h/mL
CN(C)S(=O)(=O)N1CCC(=C(c2ccc(-c3cccc(C#N)c3)cc2)c2nc3cc(F)c(C(F)(F)F)cc3[nH]2)CC1	64	> 3	–
N#Cc1cccc(-c2ccc(C(=C3CCN(CC4CC4)CC3)c3nc4cc(F)c(F)cc4[nH]3)cc2)c1	52	> 3	–
NC(=O)c1cccc(-c2ccc(C(=C3CCN(CC4CC4)CC3)c3nc4cc(F)c(C(F)(F)F)cc4[nH]3)cc2)c1	–	> 3	–
Oc1ccc(-c2ccc(C(=C3CCN(CC4CC4)CC3)c3nc4cc(F)c(C(F)(F)F)cc4[nH]3)cc2)cn1	174	> 3	–
N#Cc1cccc(-c2ccc(C3(c4nc5cc(C(F)(F)F)c(F)cc5[nH]4)CC34CCN(CC3CC3)CC4)cc2)c1 (configuration not stated)	–	> 3	inhibition [3]: 74%
N#Cc1ccccc1-c1ccc(C(=C2CCN(CC3CC3)CC2)c2nc3cc(C(F)(F)F)c(F)cc3[nH]2)cc1	464	> 3	–
N#Cc1cccc(-c2ccc(C(=C3CCN(CC4CC4)CC3)c3nc4cc(C(F)(F)F)c(F)cc4[nH]3)cc2)c1	–	> 3	inhibition [3]: 96%; inhibition in vivo at 30 mg/kg (Mus musculus [4]): 32.6%; inhibition in vivo at 30 mg/kg (Mus musculus [5]): 18.6%; inhibition in vivo at 30 mg/kg (Mus musculus [6]): 31%; inhibition [8]: 84%

SMILES	Ki [1] [nM]	Activity [2] [µM]	also measured
N#Cc1c[nH]c(=O)c(-c2ccc(C(=C3CCN(CC4CC4)CC3)c3nc4cc(C(F)(F)F)c(F)cc4[nH]3)cc2)c1	99	–	–
N#Cc1cncc(-c2ccc(C(=C3CCN(CC4CC4)CC3)c3nc4cc(C(F)(F)F)c(F)cc4[nH]3)cc2)c1	10.3	> 3	–
N#Cc1cccc(-c2ccc(C3(c4nc5cc(C(F)(F)F)c(F)cc5[nH]4)CC34CCN(Cc3ccccc3)CC4)cc2)c1 (configuration not stated)	–	> 3	–
CCN(CC)C(=O)N1CCC(=C(c2ccc(-c3cccc(C#N)c3)cc2)c2nc3cc(F)c(C(F)(F)F)cc3[nH]2)CC1	22	> 3	–
N#CCc1cccc(-c2ccc(C(=C3CCN(CC4CC4)CC3)c3nc4cc(C(F)(F)F)c(F)cc4[nH]3)cc2)c1	26	> 3	–
CCN(CC)CCN1CCC2(CC1)CC2(c1ccc(-c2cccc(C#N)c2)cc1)c1nc2cc(F)c(C(F)(F)F)cc2[nH]1 (configuration not stated)	15	> 3	–
CN(C)C(=O)N1CCC(=C(c2ccc(-c3cccc(C#N)c3)cc2)c2nc3cc(F)c(C(F)(F)F)cc3[nH]2)CC1	37	> 3	inhibition [3]: 50%; AUC (Rattus norvegicus): 1290 ng·h/mL
N#Cc1cccc(-c2ccc(C(=C3CCN(CC4CC4)CC3)c3nc4cc(C#N)ccc4[nH]3)cc2)c1	–	> 3	–
Cn1cccc1C(=O)N1CCC(=C(c2ccc(-c3cccc(C#N)c3)cc2)c2nc3cc(F)c(C(F)(F)F)cc3[nH]2)CC1	–	> 3	–
N#Cc1cccc(-c2ccc(C(=C3CCN(CC(N)=O)CC3)c3nc4cc(F)c(C(F)(F)F)cc4[nH]3)cc2)c1	–	> 3	–
N#Cc1cccc(-c2ccc(C(=C3CCN(CCO)CC3)c3nc4cc(C(F)(F)F)c(F)cc4[nH]3)cc2)c1	7.2	–	–
Cn1cccc1C(=O)N1CCC(=C(c2ccc(-c3cccc(C#N)c3)cc2)c2nc3cc(C(F)(F)F)c(F)cc3[nH]2)CC1	10.1	–	–
CC(C)S(=O)(=O)N1CCC(=C(c2ccc(-c3cccc(C#N)c3)cc2)c2nc3cc(F)c(C(F)(F)F)cc3[nH]2)CC1	–	> 3	–
N#Cc1cccc(-c2ccc(C(=C3CCN(CC(N)=O)CC3)c3nc4cc(C(F)(F)F)c(F)cc4[nH]3)cc2)c1	15.5	–	–
N#Cc1cccc(-c2ccc(C(=C3CCN(C(=O)c4cccs4)CC3)c3nc4cc(C(F)(F)F)c(F)cc4[nH]3)cc2)c1	–	> 3	–
CC(C)S(=O)(=O)N1CCC2(CC1)CC2(c1ccc(-c2cccc(C#N)c2)cc1)c1nc2cc(F)c(C(F)(F)F)cc2[nH]1 (configuration not stated)	67	> 3	–
Fc1cc2[nH]c(C(=C3CCN(CC4CC4)CC3)c3ccc(-c4cncnc4)cc3)nc2cc1C(F)(F)F	–	> 3	–
N#Cc1cccc(-c2ccc(C(=C3CCNCC3)c3nc4cc(C(F)(F)F)c(F)cc4[nH]3)cc2)c1	3.6	> 3	–
N#Cc1cccc(-c2ccc(C(=C3CCN(C(=O)C4CC4)CC3)c3nc4cc(C(F)(F)F)c(F)cc4[nH]3)cc2)c1	31	> 3	–
CCN(CC)C(=O)N1CCC2(CC1)CC2(c1ccc(-c2cccc(C#N)c2)cc1)c1nc2cc(F)c(C(F)(F)F)cc2[nH]1 (configuration not stated)	221	> 3	–
N#Cc1cccc(-c2ccc(C3(c4nc5cc(C(F)(F)F)c(F)cc5[nH]4)CC34CCNCC4)cc2)c1 (configuration not stated)	–	> 3	–
